{"data": "Measurements gathered from unrelated publications", "organism": "Mycobacterium tuberculosis", "read-out": "microbial growth", "note": "Compare with care: the assays were run in different laboratories."}
{"SMILES": "[H]/N=C(/N)N[C@H]1[C@H](O)[C@@H](O)[C@H](O[C@@H]2O[C@@H](C)[C@](O)(C=O)[C@H]2O[C@@H]2O[C@@H](CO)[C@H](O)[C@@H](O)[C@@H]2NC)[C@@H](N/C(N)=N\\[H])[C@@H]1O", "method": "resazurin", "strain": "H37RV", "MIC": "6.25 µg/mL"}
{"SMILES": "COc1ccc2cc1Oc1cc(ccc1OC)CCC(N[C@H]1CCCc3ccccc31)CCCC2 (some centres unmarked)", "method": "broth dilution", "strain": "H37RV", "MIC": "> 100 µg/mL"}
{"SMILES": "O=C1CC[C@@H]2CN(Cc3ccccc3)CC[C@@]23OC[C@H](C2CC2)N13", "strain": "H37RV", "MIC": "37 µM"}
{"SMILES": "CO[C@H]1/C=C/O[C@@]2(C)Oc3c(C)c(O)c4c(O)c(c(/C=N/N5CCN(C)CC5)c(O)c4c3C2=O)NC(=O)/C(C)=C\\C=C\\[C@H](C)[C@H](O)[C@@H](C)[C@@H](O)[C@@H](C)[C@H](OC(C)=O)[C@@H]1C", "strain": "H37RV", "MIC": "0.05 µg/mL"}
{"SMILES": "C[C@@H]([C@H](N)C(=O)N[C@H](C(=O)O)[C@H]1O[C@@H](n2ccc(=O)[nH]c2=O)[C@H](O)[C@@H]1O)[C@H](O)c1ccc(O)cn1", "strain": "H37RV", "time": "14 days", "MIC": "> 50 µg/mL"}
{"SMILES": "COC(=O)c1cc(-c2cccc(NC(=O)Nc3cccc(F)c3)c2)on1", "strain": "ATCC27294 H37RV", "time": "7 days", "MIC": "2 µg/mL"}
{"SMILES": "N#Cc1cc(C(F)(F)F)cc2c(=O)nc(N3CCN(CC4CC4)CC3)sc12", "method": "resazurin", "strain": "H37RV", "MIC": "> 2 µM"}
{"SMILES": "O=C1C(Cl)=C(Cl)C(=O)c2ccccc21", "strain": "H37RV", "time": "14 days", "MIC": "10 µg/mL"}
{"SMILES": "Cc1ccc(C)n1-c1ccc(-c2nnc(-c3ccc(O)cc3)[nH]2)cc1", "method": "broth dilution", "strain": "H37RV", "time": "21 days", "MIC": "16 µg/mL"}
{"SMILES": "CC1=NN(CNc2ccccn2)C(=O)C1=NNn1c(-c2ccccc2)nc2ccccc2c1=O", "method": "resazurin", "strain": "H37RV", "MIC": "110 µM"}
{"SMILES": "O=C(NN1C(=O)CSC12CCCCC2)c1[nH]c2ccc(Cl)cc2c1-c1ccccc1", "strain": "ATCC27294 H37RV", "MIC": "16 µM"}
{"SMILES": "C[C@H]1c2cccc(O)c2C(=O)C2=C(O)[C@]3(O)C(=O)C(C(N)=O)=C(O)[C@@H](N(C)C)[C@@H]3[C@@H](O)[C@@H]21", "method": "resazurin", "strain": "H37RA", "time": "14 days", "MIC": "1 µg/mL"}
{"SMILES": "C=C[C@@]1(C)CC[C@@H]2C(C)(C)c3cccc4[nH]c5c(c34)[C@@]2(O)[C@]1(C#N)[C@H]1O[C@H]1C5(C)C", "strain": "H37RV", "MIC": "11.3 µM"}
{"SMILES": "CCC1CCC2(CC1)SCC(=O)N2NC(=O)c1[nH]c2ccc(Cl)cc2c1-c1ccccc1 (centres unmarked)", "strain": "ATCC27294 H37RV", "MIC": "250 µM"}
{"SMILES": "COC(=O)c1cc(-c2cccc(NC(=S)Nc3ccc(F)c(Cl)c3)c2)on1", "strain": "ATCC27294 H37RV", "time": "7 days", "MIC": "4 µg/mL"}
{"SMILES": "O=C1C(=NNc2nc(-c3ccccc3)cs2)C(N=Cc2ccccc2Cl)=NN1c1ccccc1", "method": "resazurin", "strain": "H37RV", "time": "5 days", "MIC": "51.5 µM"}
{"SMILES": "COc1ccc2cc(-c3nc(C(C)(C)C)[nH]c3-c3ccnc(N)c3)ccc2c1", "strain": "ATCC27294 H37RV", "MIC": "5.4 µM"}
{"SMILES": "CCc1nc2ccc(Cl)cn2c1C(=O)NCc1cccc(S(F)(F)(F)(F)F)c1", "strain": "H37RV", "time": "5 days", "MIC": "0.28 µM"}
{"SMILES": "Cc1ccc(C)n1-c1ccc(-c2nnc(-c3ccccc3Cl)[nH]2)cc1", "method": "broth dilution", "strain": "H37RV", "time": "21 days", "MIC": "8 µg/mL"}
{"SMILES": "O=C1C(=NNc2nc(-c3ccccc3)cs2)C(N=Cc2ccc(Cl)cc2)=NN1c1ccccc1", "method": "resazurin", "strain": "H37RV", "MIC": "25 µg/mL"}
{"SMILES": "O=C(NN1C(=O)CSC12CCC(c1ccccc1)CC2)c1[nH]c2ccc(Cl)cc2c1-c1ccccc1 (centres unmarked)", "strain": "ATCC27294 H37RV", "MIC": "3.9 µM"}
{"SMILES": "CCOC(=O)c1cc(-c2cccc(NC(=O)Nc3ccc(Cl)c(Cl)c3)c2)on1", "strain": "ATCC27294 H37RV", "time": "7 days", "MIC": "1 µg/mL"}
{"SMILES": "Cc1ccc(C)n1-c1ccc(-c2nnc(-c3cccc([N+](=O)[O-])c3)[nH]2)cc1", "method": "broth dilution", "strain": "H37RV", "time": "21 days", "MIC": "16 µg/mL"}
{"SMILES": "NNC(=O)c1ccncc1", "strain": "H37RV", "MIC": "> 13.7 µg/mL"}
{"SMILES": "C=CCOc1cc(O)cc(O)c1C(=O)[C@@H](C)CC", "method": "broth dilution", "strain": "H37RV", "MIC": "100 µg/mL"}
{"SMILES": "O=C(NN1C(=O)CSC12CCCC2)c1[nH]c2ccc(Cl)cc2c1-c1ccccc1", "strain": "ATCC27294 H37RV", "MIC": "1000 µM"}
{"SMILES": "COC(=O)c1cc(-c2cccc(NC(=O)Nc3cc(OC)ccc3OC)c2)on1", "strain": "ATCC27294 H37RV", "time": "7 days", "MIC": "0.5 µg/mL"}
{"SMILES": "Cc1ccc(-c2nc3ccc(C)cn3c2CC(=O)N(C)C)cc1", "strain": "H37RV", "time": "5 days", "MIC": "10 to 11 µM"}
{"SMILES": "CCCCCCC/C=C\\C(O)C#CC#CC(=O)CCOC (centres unmarked)", "method": "resazurin", "strain": "ATCC27294 H37RV", "time": "7 days", "MIC": "> 60 µg/mL"}
{"SMILES": "COC(=O)c1cc(-c2cccc(NC(=S)Nc3ccc(F)cc3F)c2)on1", "strain": "ATCC27294 H37RV", "time": "7 days", "MIC": "2 µg/mL"}
{"SMILES": "O=C(CCNS(=O)(=O)c1ccc([N+](=O)[O-])cc1)N1CCN(C(c2ccc(F)cc2)c2ccc(F)cc2)CC1", "strain": "ATCC27294 H37RV", "MIC": "25 µg/mL"}
{"SMILES": "CN(C)c1ccc(C=NC2=NN(c3ccccc3)C(=O)C2=NNc2nc(-c3ccccc3)cs2)cc1", "method": "resazurin", "strain": "H37RV", "MIC": "6.25 µg/mL"}
{"SMILES": "COC(=O)c1cc(-c2cccc(NC(=O)Nc3ccccc3OC)c2)on1", "strain": "ATCC27294 H37RV", "time": "7 days", "MIC": "0.5 µg/mL"}
{"SMILES": "CCCCCCC/C=C\\[C@H](O)C#CC#C[C@@H](O)CC", "method": "resazurin", "strain": "ATCC35801 ERDMAN", "time": "7 days", "MIC": "49.5 µg/mL"}
{"SMILES": "C[C@@H]1CN(c2nc(=O)c3cc(C(F)(F)F)cc(C#N)c3s2)[C@@H](C)CN1CC1CCCCC1", "method": "resazurin", "strain": "H37RV", "MIC": "> 2 µM"}
{"SMILES": "Cc1c(Cc2ccc(F)cc2)c(=O)n2c([nH]c3ccccc32)c1C#N", "method": "broth dilution", "strain": "H37RV", "MIC": "2 µg/mL"}
{"SMILES": "COC(=O)c1cc(-c2cccc(NC(=O)Nc3ccccc3C)c2)on1", "strain": "ATCC27294 H37RV", "time": "7 days", "MIC": "2 µg/mL"}
{"SMILES": "CC1(C)S[C@@H]2[C@H](NC(=O)[C@H](N)c3ccccc3)C(=O)N2[C@H]1C(=O)O", "method": "resazurin", "strain": "H37RA", "time": "14 days", "MIC": "64 µg/mL"}
{"SMILES": "COC(=O)c1cc(-c2cccc(NC(=O)Nc3ccc(F)cc3)c2)on1", "strain": "ATCC27294 H37RV", "time": "7 days", "MIC": "0.5 µg/mL"}
{"SMILES": "C[C@@H](O)[C@H]1C(=O)N2C(C(=O)O)=C(SCCN=CN)C[C@H]12", "method": "resazurin", "strain": "H37RA", "time": "14 days", "MIC": "16 µg/mL"}
{"SMILES": "CC(C)[C@H]1CO[C@]23CCN(Cc4ccccc4)C[C@H]2CCC(=O)N13", "strain": "H37RV", "time": "7 days", "MIC": "7.3 µM"}
